# Measurements taken from ChEMBL document CHEMBL3632581, “Dimers of Melampomagnolide B Exhibit Potent Anticancer Activity against Hematological and Solid Tumor Cells” (J Med Chem, 2015).
# Columns and labels:
# CCRF-CEM = assay: Cytotoxicity against human CCRF-CEM cells after 48 hrs by SRB assay; assay type: functional
# Outline: (§1)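 NCI-60 five-dose screen at 10−8 to 10−4 M. Cells were plated at 5,000–40,000/well in RPMI 1640 with 5% FBS and 2 mM L-glutamine, then preincubated 24 h, and time-zero plates were TCA-fixed. Compound was added from DMSO stocks and exposed 48 h at 37 °C. Cells were TCA-fixed, SRB-stained, and read at 515 nm. LC50 is the concentration halving the cell population through cell death.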
# K562 = assay: Cytotoxicity against human K562 cells after 48 hrs by SRB assay; assay type: functional; settings: K562, 48 h; outline: as §1
# MOLT-4 = assay: Cytotoxicity against human MOLT4 cells after 48 hrs by SRB assay; assay type: functional; settings: MOLT-4, 48 h; outline: as §1
# RPMI-8226 = assay: Cytotoxicity against human RPMI8226 cells after 48 hrs by SRB assay; assay type: functional; settings: RPMI-8226, 48 h; outline: as §1
# HOP-92 = assay: Cytotoxicity against human HOP92 cells after 48 hrs by SRB assay; assay type: functional; settings: HOP-92, 48 h; outline: as §1
# COLO 205 = assay: Cytotoxicity against human COLO205 cells after 48 hrs by SRB assay; assay type: functional; settings: COLO 205, 48 h; outline: as §1
# HCC 2998 = assay: Cytotoxicity against human HCC2998 cells after 48 hrs by SRB assay; assay type: functional; settings: HCC 2998, 48 h; outline: as §1
# HCT-116 = assay: Cytotoxicity against human HCT116 cells after 48 hrs by SRB assay; assay type: functional; settings: HCT-116, 48 h; outline: as §1
# HCT-15 = assay: Cytotoxicity against human HCT15 cells after 48 hrs by SRB assay; assay type: functional; settings: HCT-15, 48 h; outline: as §1
# HT-29 = assay: Cytotoxicity against human HT-29 cells after 48 hrs by SRB assay; assay type: functional; settings: HT-29, 48 h; outline: as §1
# SNB-75 = assay: Cytotoxicity against human SNB75 cells after 48 hrs by SRB assay; assay type: functional; settings: SNB-75, 48 h; outline: as §1
# U-251 = assay: Cytotoxicity against human U251 cells after 48 hrs by SRB assay; assay type: functional; settings: U-251, 48 h
# Outline: (§2)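 NCI-60 screen: cells grown in RPMI 1640 with 5% FBS and 2 mM L-glutamine, plated at 5,000–40,000 cells/well by doubling time, and preincubated 24 h at 37 °C before drug. Drug was diluted from DMSO stock and given at five concentrations, 10−4 to 10−8 M, for 48 h. Cells fixed with cold TCA, SRB stained, OD read at 515 nm against time-zero and vehicle plates. LC50 taken as the concentration that halves cell population through cell death.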
# M14 = assay: Cytotoxicity against human M14 cells after 48 hrs by SRB assay; assay type: functional; settings: M14, 48 h; outline: as §1
# MDA-MB-435 = assay: Cytotoxicity against human MDA-MB-435 cells after 48 hrs by SRB assay; assay type: functional; settings: MDA-MB-435, 48 h; outline: as §1
# SK-MEL-2 = assay: Cytotoxicity against human SK-MEL-2 cells after 48 hrs by SRB assay; assay type: functional; settings: SK-MEL-2, 48 h; outline: as §1
# SK-MEL-28 = assay: Cytotoxicity against human SK-MEL-28 cells after 48 hrs by SRB assay; assay type: functional; settings: SK-MEL-28, 48 h; outline: as §1
# UACC-257 = assay: Cytotoxicity against human UACC257 cells after 48 hrs by SRB assay; assay type: functional; settings: UACC-257, 48 h; outline: as §2
# OVCAR-3 = assay: Cytotoxicity against human OVCAR3 cells after 48 hrs by SRB assay; assay type: functional; settings: OVCAR-3, 48 h; outline: as §1
# OVCAR-5 = assay: Cytotoxicity against human OVCAR5 cells after 48 hrs by SRB assay; assay type: functional; settings: OVCAR-5, 48 h; outline: as §1
# 786-0 = assay: Cytotoxicity against human 786-0 cells after 48 hrs by SRB assay; assay type: functional; settings: 786-0, 48 h; outline: as §1
# A498 = assay: Cytotoxicity against human A498 cells after 48 hrs by SRB assay; assay type: functional; settings: A498, 48 h; outline: as §1
# RXF 393 = assay: Cytotoxicity against human RXF393 cells after 48 hrs by SRB assay; assay type: functional; settings: RXF 393, 48 h; outline: as §1
# TK-10 = assay: Cytotoxicity against human TK10 cells after 48 hrs by SRB assay; assay type: functional; settings: TK-10, 48 h; outline: as §2
# MCF7 = assay: Cytotoxicity against human MCF7 cells after 48 hrs by SRB assay; assay type: functional; settings: MCF7, 48 h
# Outline: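 NCI-60 screen: cells in RPMI 1640 with 5% FBS and 2 mM L-glutamine, preincubated 24 h at 37 °C. Compound was then added for 48 h at five concentrations (10−4 to 10−8 M). Cells were fixed with cold TCA and stained with 0.4% SRB in 1% acetic acid, and OD read at 515 nm. GI50 is the concentration halving net protein increase versus control.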
# MDA-MB-231 = assay: Cytotoxicity against human MDA-MB-231 cells after 48 hrs by SRB assay; assay type: functional; settings: MDA-MB-231, 48 h; outline: as §1
# [1] = Cytotoxicity against human Hs 578T cells after 48 hrs by SRB assay; assay type: functional; outline: as §1
# T47D = assay: Cytotoxicity against human T47D cells after 48 hrs by SRB assay; assay type: functional; outline: as §2
# [2] = Antileukemic activity against human AML01 cells after 24 hrs by annexin V/7-AAD staining-based flow cytometric analysis; assay type: functional, cell-based
# Outline: (§3)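 Primary AML specimens from consenting donors, isolated by Ficoll-Paque gradient and sometimes cryopreserved. Cells were held 1 h in serum-free IMDM with 20% BIT 9500, LDL and β-mercaptoethanol before drug (DMSO stock diluted in PBS, ≤0.5% DMSO final). Exposure was 24 h over 0.5-10 μM. Annexin V/7-AAD double-negative cells, normalized to vehicle, gave the EC50. Run in triplicate.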
# [3] = Antileukemic activity against human AML04 cells after 24 hrs by annexin V/7-AAD staining-based flow cytometric analysis; assay type: functional, cell-based; outline: as §3
# [4] = Antileukemic activity against human AML05 cells after 24 hrs by annexin V/7-AAD staining-based flow cytometric analysis; assay type: functional, cell-based; outline: as §3
# [5] = Potency index, ratio of parthenolide EC50 to compound EC50 for human M9-ENL1 cells; assay type: functional
# [6] = read-out: LC50 (the source's name)
smiles,measurement,setting,value
C=C1C(=O)O[C@H]2[C@H]1CC/C(COC(=O)NCCCCCNC(=O)OC/C1=C/CC[C@@]3(C)O[C@H]3[C@H]3OC(=O)C(=C)[C@@H]3CC1)=C\CC[C@@]1(C)O[C@@H]21,GI50,CCRF-CEM,0.28 µM
same,CC50,CCRF-CEM; [6],> 100 µM
same,GI50,K562,0.56 µM
same,CC50,K562; [6],> 100 µM
same,GI50,MOLT-4,1.48 µM
same,CC50,MOLT-4; [6],> 100 µM
same,GI50,RPMI-8226,0.78 µM
same,CC50,RPMI-8226; [6],> 100 µM
same,GI50,HOP-92,1.3 µM
same,CC50,HOP-92; [6],8.61 µM
same,GI50,COLO 205,0.52 µM
same,CC50,COLO 205; [6],7.97 µM
same,GI50,HCC 2998,6.71 µM
same,CC50,HCC 2998; [6],53.9 µM
same,GI50,HCT-116,0.54 µM
same,CC50,HCT-116; [6],4.56 µM
same,GI50,HCT-15,6.18 µM
same,CC50,HCT-15; [6],49.8 µM
same,GI50,HT-29,0.51 µM
same,CC50,HT-29; [6],4.85 µM
same,GI50,SNB-75,2.2 µM
same,CC50,SNB-75; [6],33.8 µM
same,GI50,U-251,3.51 µM
same,CC50,U-251; [6],51.5 µM
same,GI50,M14,1.71 µM
same,CC50,M14; [6],8.2 µM
same,GI50,MDA-MB-435,1.51 µM
same,CC50,MDA-MB-435; [6],7.3 µM
same,GI50,SK-MEL-2,2.01 µM
same,CC50,SK-MEL-2; [6],7.81 µM
same,GI50,SK-MEL-28,1.58 µM
same,CC50,SK-MEL-28; [6],12.6 µM
same,GI50,UACC-257,2.07 µM
same,CC50,UACC-257; [6],42.4 µM
same,GI50,OVCAR-3,0.76 µM
same,CC50,OVCAR-3; [6],5.07 µM
same,GI50,OVCAR-5,1.67 µM
same,CC50,OVCAR-5; [6],7.47 µM
same,GI50,786-0,1.57 µM
same,CC50,786-0; [6],6.39 µM
same,GI50,A498,6.24 µM
same,CC50,A498; [6],47.5 µM
same,GI50,RXF 393,0.85 µM
same,CC50,RXF 393; [6],6.35 µM
same,GI50,TK-10,1.82 µM
same,CC50,TK-10; [6],11.8 µM
same,GI50,MCF7,0.39 µM
same,CC50,MCF7; [6],6.2 µM
same,GI50,MDA-MB-231,1.47 µM
same,LC50,MDA-MB-231,6.4 µM
same,GI50,[1],2.91 µM
same,CC50,[1]; [6],> 100 µM
same,GI50,T47D,1.6 µM
same,CC50,T47D; [6],> 100 µM
same,EC50,[2],1.6 µM
same,EC50,[3],3.5 µM
same,EC50,[4],1.6 µM
same,Ratio EC50,[5],2
